In ChEMBL document CHEMBL3351317 (J Med Chem, 2014):
Values belong to the compound of their own block, whether it stands above or below them.

Legend:
[1] = Distribution coefficient, log D between 1-octonol and aqueous phosphate buffer at pH 7.4; assay type: physicochemical; details: 1-octanol/aqueous phosphate buffer
Outline: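 logD measured as distribution between 1-octanol and aqueous phosphate buffer, pH 7.4.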

Mus musculus = species on record: Mus musculus; assay: fCmax in mouse during 12 days study; assay type: ADME, organism-based; details: in vivo, 288 h
[2] = Permeability from apical to basolateral side in human Caco2 cells at 10 uM; assay type: ADME, cell-based; details: Caco-2
Outline: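 In vitro Caco-2 monolayer, compound at 10 µM. Apparent permeability (Papp) measured apical to basolateral; efflux ratio also determined.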

[3] = Stability in pH 1 to 8 buffer; assay type: physicochemical
[4] = Stability in pH 10 buffer assessed as loss of trifluoro-oxadiazole group; assay type: physicochemical
[5] = Degradation half life in pH 10 buffer assessed as loss of trifluoro-oxadiazole group by measuring piperazine level at 25 degC; assay type: physicochemical
[6] = Plasma clearance in C57BL6 mouse at 3 mg/kg, iv or 5 mg/kg, po; assay type: ADME, organism-based
Outline: (§1)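 Male C57BL6 mice. IV dose 3 mg/kg as a solution in 5% DMSO:95% hydroxypropyl β-cyclodextrin. Oral dose 5 mg/kg as a 0.1% HMPC/tween suspension. Plasma sampled for pharmacokinetic parameters.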

[7] = Volume of distribution at steady state in C57BL6 mouse at 3 mg/kg, iv or 5 mg/kg, po; assay type: ADME, organism-based; details: in vivo, read-out: Vdss; outline: as §1
[8] = Half life in C57BL6 mouse at 5 mg/kg, po; assay type: ADME, organism-based; design: dose 5 mg/kg, route oral; details: in vivo
[9] = Half life in C57BL6 mouse at 3 mg/kg, iv; assay type: ADME, organism-based; design: dose 3 mg/kg, route intravenous; details: in vivo
Outline: (§2)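 Male C57BL6 mice given 3 mg/kg, male Han Wistar rats 2 mg/kg, beagle dogs (male and female) 2 mg/kg, IV as solution in 5% DMSO:95% hydroxypropyl β-cyclodextrin; plasma PK parameters determined.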

[10] = Oral bioavailability in C57BL6 mouse at 5 mg/kg; assay type: ADME, organism-based; details: in vivo; outline: as §1
[11] = Plasma clearance in Han Wistar rat at 2 mg/kg, iv or 5 mg/kg, po; assay type: ADME, organism-based
Outline: (§3)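 Male Han Wistar rats. IV dose 2 mg/kg in 5% DMSO:95% hydroxypropyl β-cyclodextrin. Oral dose 5 mg/kg as a 0.1% HMPC/tween suspension. Plasma pharmacokinetic parameters derived.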

[12] = Volume of distribution at steady state in Han Wistar rat at 2 mg/kg, iv or 5 mg/kg, po; assay type: ADME, organism-based; details: in vivo, read-out: Vdss; outline: as §3
[13] = Half life in Han Wistar rat at 5 mg/kg, po; assay type: ADME, organism-based; design: dose 5 mg/kg, route oral; details: in vivo
[14] = Half life in Han Wistar rat at 2 mg/kg, iv; assay type: ADME, organism-based; design: dose 2 mg/kg, route intravenous; details: in vivo; outline: as §2
[15] = Oral bioavailability in Han Wistar rat at 5 mg/kg; assay type: ADME, organism-based; details: in vivo; outline: as §3
[16] = Plasma clearance in beagle dog at 2 mg/kg, iv or 3.4 mg/kg, po; assay type: ADME, organism-based, Canis lupus familiaris
Outline: (§4)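 Beagle dogs, male and female. IV dose 2 mg/kg in 5% DMSO:95% hydroxypropyl β-cyclodextrin. Oral dose 3.4 mg/kg as a 0.1% Pluronic F127 suspension. Plasma pharmacokinetic parameters derived.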

[17] = Volume of distribution at steady state in beagle dog at 2 mg/kg, iv or 3.4 mg/kg, po; assay type: ADME, organism-based, Canis lupus familiaris; details: in vivo, read-out: Vdss; outline: as §4
[18] = Half life in beagle dog at 3.4 mg/kg, po; assay type: ADME, organism-based, Canis lupus familiaris; design: dose 3.4 mg/kg, route oral; details: in vivo
[19] = Half life in beagle dog at 2 mg/kg, iv; assay type: ADME, organism-based, Canis lupus familiaris; design: dose 2 mg/kg, route intravenous; details: in vivo; outline: as §2
[20] = Oral bioavailability in beagle dog at 3.4 mg/kg; assay type: ADME, organism-based, Canis lupus familiaris; details: in vivo; outline: as §4
[21] = Intrinsic clearance in mouse hepatocytes assessed per million cells; assay type: ADME, cell-based, Hepatocyte; details: read-out: CLH
[22] = Intrinsic clearance in dog hepatocytes assessed per million cells; assay type: ADME, cell-based, Canis lupus familiaris, Hepatocyte; details: read-out: CLH
[23] = Intrinsic clearance in human hepatocytes assessed per million cells; assay type: ADME, cell-based, Hepatocyte; details: read-out: CLH
[24] = Cmax in Han Wistar rat at 4.5 mg/kg, po; assay type: ADME, organism-based; design: dose 4.5 mg/kg, route oral; details: in vivo
[25] = Cmax in Han Wistar rat at […], po; assay type: ADME, organism-based; design: dose 7.1 mg/kg, route oral; details: in vivo
[26] = Cmax in Han Wistar rat at 12 mg/kg, po; assay type: ADME, organism-based; design: dose 12 mg/kg, route oral; details: in vivo
[27] = Cmax in Han Wistar rat at 19 mg/kg, po; assay type: ADME, organism-based; design: dose 19 mg/kg, route oral; details: in vivo
[28] = Cmax in Han Wistar rat at 100 mg/kg, po; assay type: ADME, organism-based; design: dose 100 mg/kg, route oral; details: in vivo
[29] = Cmax in Han Wistar rat at 154 mg/kg, po; assay type: ADME, organism-based; design: dose 154 mg/kg, route oral; details: in vivo
[30] = AUC (0 to 24 hrs) in Han Wistar rat at 4.5 mg/kg, po; assay type: ADME, organism-based; design: time < 24 hr, dose 4.5 mg/kg, route oral; details: plasma
Outline: (§5)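 Male Han Wistar rats, fed, single oral dose of suspension in 0.1% Pluronic F127; plasma AUC0-24hr in μM.h; mean of two animals.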

[31] = AUC (0 to 24 hrs) in Han Wistar rat at […], po; assay type: ADME, organism-based; design: time < 24 hr, dose 7.1 mg/kg, route oral; details: plasma
[32] = AUC (0 to 24 hrs) in Han Wistar rat at 12 mg/kg, po; assay type: ADME, organism-based; design: time < 24 hr, dose 12 mg/kg, route oral; details: plasma; outline: as §5
[33] = AUC (0 to 24 hrs) in Han Wistar rat at 19 mg/kg, po; assay type: ADME, organism-based; design: time < 24 hr, dose 19 mg/kg, route oral; details: plasma; outline: as §5
[34] = AUC (0 to 24 hrs) in Han Wistar rat at 100 mg/kg, po; assay type: ADME, organism-based; design: time < 24 hr, dose 100 mg/kg, route oral; details: plasma; outline: as §5
[35] = AUC (0 to 24 hrs) in Han Wistar rat at 154 mg/kg, po; assay type: ADME, organism-based; design: time < 24 hr, dose 154 mg/kg, route oral; details: plasma; outline: as §5
[36] = Cmax in beagle dog at 5 mg/kg, po; assay type: ADME, organism-based, Canis lupus familiaris; design: dose 5 mg/kg, route oral; details: in vivo
[37] = Cmax in beagle dog at 50 mg/kg, po; assay type: ADME, organism-based, Canis lupus familiaris; design: dose 50 mg/kg, route oral; details: in vivo
[38] = Cmax in beagle dog at 98 mg/kg, po; assay type: ADME, organism-based, Canis lupus familiaris; design: dose 98 mg/kg, route oral; details: in vivo
[39] = AUC (0 to 24 hrs) in beagle dog at 5 mg/kg, po; assay type: ADME, organism-based, Canis lupus familiaris; design: time < 24 hr, dose 5 mg/kg, route oral; details: plasma
Outline: (§6)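 Beagle dogs (one male, one female), fed, single oral dose of suspension in 0.1% Pluronic F127; plasma AUC0-24hr in μM.h; mean of the two animals.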

[40] = AUC (0 to 24 hrs) in beagle dog at 50 mg/kg, po; assay type: ADME, organism-based, Canis lupus familiaris; design: time < 24 hr, dose 50 mg/kg, route oral; details: plasma; outline: as §6
[41] = AUC (0 to 24 hrs) in beagle dog at 98 mg/kg, po; assay type: ADME, organism-based, Canis lupus familiaris; design: time < 24 hr, dose 98 mg/kg, route oral; details: plasma; outline: as §6
[42] = Cmax in C57BL6 mouse at […], po; assay type: ADME, organism-based; design: dose 5.7 mg/kg, route oral; details: in vivo
[43] = Cmax in C57BL6 mouse at 11 mg/kg, po; assay type: ADME, organism-based; design: dose 11 mg/kg, route oral; details: in vivo
[44] = Cmax in C57BL6 mouse at 31 mg/kg, po; assay type: ADME, organism-based; design: dose 31 mg/kg, route oral; details: in vivo
[45] = Cmax in C57BL6 mouse at 57 mg/kg, po; assay type: ADME, organism-based; design: dose 57 mg/kg, route oral; details: in vivo
[46] = AUC (0 to 24 hrs) in C57BL6 mouse at […], po; assay type: ADME, organism-based; design: time < 24 hr, dose 5.7 mg/kg, route oral; details: plasma
[47] = AUC (0 to 24 hrs) in C57BL6 mouse at 11 mg/kg, po; assay type: ADME, organism-based; design: time < 24 hr, dose 11 mg/kg, route oral; details: plasma
Outline: (§7)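 Male C57BL6 mice, fed, single oral dose of suspension in 0.1% Pluronic F127; plasma sampled, AUC0-24hr in μM.h; mean of two animals.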

[48] = AUC (0 to 24 hrs) in C57BL6 mouse at 31 mg/kg, po; assay type: ADME, organism-based; design: time < 24 hr, dose 31 mg/kg, route oral; details: plasma; outline: as §7
[49] = AUC (0 to 24 hrs) in C57BL6 mouse at 57 mg/kg, po; assay type: ADME, organism-based; design: time < 24 hr, dose 57 mg/kg, route oral; details: plasma; outline: as §7

logD [1]: 2.1
SMILES: C[C@@H]1CN(c2nnc(C(F)(F)F)o2)CCN1c1ncc(OCc2ccc(CS(C)(=N)=O)cc2F)cn1 (some centres undefined)

logD [1]: 3.7
SMILES: C[C@@H]1CN(c2nc(C(F)(F)F)no2)CCN1c1ncc(OCc2ccc(S(C)(=O)=O)cc2F)cn1

logD [1]: 3.6
fCmax (Mus musculus): 0.7 µM
Papp A→B at 10 µM [2]: 10 ×10⁻⁶ cm/s
Stability [3]: Stable
Stability [4]: Unstable
t1/2 [5]: 60 h
clearance [6]: 9.8 mL/min/kg
Vd [7]: 5.1 L/kg
half-life [8]: 6.9 h
half-life [9]: 6.3 h
bioavailability [10]: 76%
clearance [11]: 11 mL/min/kg
Vd [12]: 5.2 L/kg
half-life [13]: 6.7 h
half-life [14]: 6.1 h
bioavailability [15]: 85%
clearance [16]: 1.6 mL/min/kg
Vd [17]: 3.3 L/kg
half-life [18]: 30 h
half-life [19]: 26 h
bioavailability [20]: 98%
hepatocyte CLint [21]: 7 µL/min/1e6 cells
hepatocyte CLint [22]: < 2 µL/min/1e6 cells
hepatocyte CLint [23]: < 2 µL/min/1e6 cells
Cmax [24]: 0.8 µM
Cmax [25]: 1.1 µM
Cmax [26]: 3.4 µM
Cmax [27]: 7.5 µM
Cmax [28]: 8 µM
Cmax [29]: 13.7 µM
AUC(0-t) at 24 h [30]: 10 µM·h
AUC(0-t) at 24 h [31]: 11 µM·h
AUC(0-t) at 24 h [32]: 33 µM·h
AUC(0-t) at 24 h [33]: 106 µM·h
AUC(0-t) at 24 h [34]: 123 µM·h
AUC(0-t) at 24 h [35]: 247 µM·h
Cmax [36]: 1.5 µM
Cmax [37]: 3.2 µM
Cmax [38]: 5.3 µM
AUC(0-t) at 24 h [39]: 20 µM·h
AUC(0-t) at 24 h [40]: 42 µM·h
AUC(0-t) at 24 h [41]: 78 µM·h
Cmax [42]: 2.5 µM
Cmax [43]: 3.3 µM
Cmax [44]: 11.8 µM
Cmax [45]: 29 µM
AUC(0-t) at 24 h [46]: 26 µM·h
AUC(0-t) at 24 h [47]: 35 µM·h
AUC(0-t) at 24 h [48]: 151 µM·h
AUC(0-t) at 24 h [49]: 456 µM·h
SMILES: C[C@@H]1CN(c2nc(C(F)(F)F)no2)CCN1c1ncc(OCc2ccc(CS(C)(=O)=O)cc2F)cn1

logD [1]: 3.4
SMILES: C[C@@H]1CN(c2nc(C(F)(F)F)no2)CCN1c1ncc(OCc2ccc(C[S+](C)[O-])cc2F)cn1 (some centres undefined)

logD [1]: 2.8
SMILES: C[C@@H]1CN(c2nc(C(F)(F)F)no2)CCN1c1ncc(OCc2ccc(CS(C)(=N)=O)cc2F)cn1 (some centres undefined)
